Drawing on ChEMBL document CHEMBL1123064, “[1,4]Benzoxazine-2,3-diones as antiallergic agents” (J Med Chem, 1985), this text covers IC50, ED50 and inhibition in vivo for 22 molecules.

A word on the ED50: it is the dose that gives a 50% effect, or the effect in half of the subjects. Low readings indicate an effect at a small dose, high ones a need for a large dose. A word on the inhibition in vivo: it is the percentage by which the read-out fell short of the control. A high value points to a strong effect.

The species named for assay [1] is Rattus norvegicus. The experiment in a line: Concentration required to inhibit antigen-induced release of histamine (AIR) by 50% from passively sensitized rat mast cells. Type of assay: functional, cell-based. To be noted: read-out: I50. Summed up:
(§1)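 Washed rat mast cells, passively sensitized in vitro with rat anti-ovalbumin serum, washed again, then challenged with ovalbumin; histamine release measured. Compounds dissolved in Me2SO (final 0.17%). I50 read from concentration-dependent inhibition; number of experiments in parentheses. DSCG positive control in every experiment.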

For assay [2], the system named is Rattus norvegicus. The assay is described as follows: Effective dose against passive cutaneous anaphylaxis when administered perorally. The class given is functional. The settings on record: po. Summed up: (§2)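 IgE antiserum was raised in male Sprague-Dawley rats with im ovalbumin/aluminum hydroxide plus ip B. pertussis. Naive rats were sensitized intradermally at dorsal sites (antiserum 1:20). After 48 h, groups of four received oral compound or vehicle (1% methylcellulose). 10 min later, iv challenge with 4 mg ovalbumin in 1% Evans blue; blued wheal areas measured at 30 min; Student's t test.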

Assay [3] deals with Rattus norvegicus. The assay is described as follows: Inhibition of antigen-induced […] at a dose of 25 mg/kg in passive cutaneous anaphylaxis in the male Sprague-Dawley rats. The class given is functional. Summed up:
as §2

Assay [4] relates to Rattus norvegicus. The experiment in a line: Percent Inhibition of antigen-induced release of histamine at a dose of 50 mg/kg in passive cutaneous anaphylaxis in the male Sprague-Dawley rats. The class given is functional. The essentials:
as §2

The test system of assay [5] is Rattus norvegicus. The assay is described as follows: Effective dose against passive cutaneous anaphylaxis in rat when administered perorally. Type of assay: functional. The settings on record: po. The essentials:
as §2

Assay [6] concerns Rattus norvegicus. The experiment in a line: Effective dose against passive anaphylaxis in rat when administered intraperitoneally. Type of assay: functional. To be noted: ip.
The test system of assay [7] is Rattus norvegicus. The experiment in a line: Inhibition of antigen-induced release of histamine at a dose of 50 mg/kg in passive cutaneous anaphylaxis in the male Sprague-Dawley rats. Type of assay: functional. Summed up:
as §2

The species named for assay [8] is Rattus norvegicus. The experiment in a line: Concentration required to inhibit antigen-induced release of histamine (AIR) by 50% from passively sensitized rat mast cells at p<0.01. Type of assay: functional, cell-based. To be noted: Mast cell, read-out: I50. Summed up: as §1
The subject of assay [9] is Rattus norvegicus. The experiment in a line: Effective dose against passive cutaneous anaphylaxis in rat when administered intraperitoneally. The class given is functional. The settings on record: ip.

As for `C=CCc1cc(OC)c2oc(=O)c(=O)[nH]c2c1`, the IC50 in the assay filed under Rattus norvegicus [1] came out at 10 µM. This molecule also yielded a median effective dose (ED50) in the assay with Rattus norvegicus [2] of 7 mg/kg. Besides, the inhibition in vivo at 25 mg/kg in the assay on Rattus norvegicus [3] stood at 77%.
Consider `O=c1[nH]c2c(ccc3ccccc32)oc1=O`, for which the IC50 in the assay filed under Rattus norvegicus [1] was below 100 µM. In addition, the inhibition in vivo at 50 mg/kg in the assay on Rattus norvegicus [4] turned out to be 18%.
`O=c1[nH]c2cc3c(cc2oc1=O)CCCC3`: in the assay listed under Rattus norvegicus [1], the IC50 worked out at 10 µM. In the assay on Rattus norvegicus [5], this molecule registered an ED50 of 96 mg/kg. The inhibition in vivo at 25 mg/kg with Rattus norvegicus [3] turned out to be 15%.
Take `O=c1[nH]c2ccc(O)cc2oc1=O`: the IC50 in the assay filed under Rattus norvegicus [1] is 170 µM.
For `Cc1ccc2[nH]c(=O)c(=O)oc2c1`, the IC50 in the assay filed under Rattus norvegicus [1] turned out to be 32 µM. Also, the inhibition in vivo at 50 mg/kg in the assay with Rattus norvegicus [4] turned out to be 97%.
`O=c1[nH]c2cc(C(F)(F)F)ccc2oc1=O`: in the assay filed under Rattus norvegicus [1], the IC50 was determined as 100 µM. Also, 25 mg/kg produced 20% inhibition in vivo in the assay with Rattus norvegicus [3].
With `O=C(O)c1ccc2[nH]c(=O)c(=O)oc2c1`, the IC50 in the assay listed under Rattus norvegicus [1] was 16 µM. 25 mg/kg produced 7% inhibition in vivo in the assay with Rattus norvegicus [3]. Moreover, the inhibition in vivo at 50 mg/kg in the assay on Rattus norvegicus [4] came out at 83%.
As for `COC(=O)c1cc(OC)c2oc(=O)c(=O)[nH]c2c1`, the IC50 in the assay filed under Rattus norvegicus [1] was found to be 3.4 µM. In the assay on Rattus norvegicus [3], this molecule gave an inhibition in vivo at 25 mg/kg of 35%.
For `COc1ccc2[nH]c(=O)c(=O)oc2c1`, in the assay listed under Rattus norvegicus [1], the IC50 came to 28 µM. Further, the inhibition in vivo at 25 mg/kg with Rattus norvegicus [3] came to 33%.
For the molecule `O=c1[nH]c2cc3oc(=O)c(=O)[nH]c3cc2oc1=O`, the IC50 in the assay filed under Rattus norvegicus [1] amounted to 1.2 µM. Also, the ED50 in the assay on Rattus norvegicus [5] was above 125 mg/kg. Also, in the assay with Rattus norvegicus [3], the inhibition in vivo at 25 mg/kg stood at 0%.
Turning to `COc1ccc2oc(=O)c(=O)[nH]c2c1`, the IC50 in the assay listed under Rattus norvegicus [1] is 15 µM. Further, the inhibition in vivo at 25 mg/kg in the assay with Rattus norvegicus [3] stood at 21%.
On to `O=c1[nH]c2ccccc2oc1=O`, for which, in the assay filed under Rattus norvegicus [1], the IC50 was determined as 42 µM. In addition, testing at 50 mg/kg with Rattus norvegicus [4] gave an inhibition in vivo of 70%.
In the case of `CCOC(=O)C(=O)Nc1ccc2oc(=O)c(=O)[nH]c2c1`, the IC50 in the assay filed under Rattus norvegicus [1] is 60 µM.
In the case of `N#Cc1ccc2[nH]c(=O)c(=O)oc2c1`, the IC50 in the assay listed under Rattus norvegicus [1] turned out to be 15 µM. Also, the 50% effective dose (ED50) in the assay on Rattus norvegicus [6] stood at 23 mg/kg. In the assay on Rattus norvegicus [7], this molecule came in with an inhibition in vivo at 50 mg/kg of 14%.
As to `O=c1[nH]c2cc3ccccc3cc2oc1=O`, the IC50 in the assay filed under Rattus norvegicus [8] was 45 µM. The molecule also yielded an inhibition in vivo at 25 mg/kg with Rattus norvegicus [3] of 11%. This molecule also yielded an inhibition in vivo at 50 mg/kg in the assay with Rattus norvegicus [4] of 45%.
In the case of `O=c1[nH]c2cc3[nH]c(=O)c(=O)oc3cc2oc1=O`, in the assay filed under Rattus norvegicus [1], the IC50 turned out to be 3 µM. The molecule further returned a median effective dose (ED50) in the assay with Rattus norvegicus [5] above 125 mg/kg. In the assay with Rattus norvegicus [3], this molecule showed an inhibition in vivo at 25 mg/kg of 13%.
As for `COc1cc2[nH]c(=O)c(=O)oc2cc1OC`, the IC50 in the assay listed under Rattus norvegicus [1] was found to be 30 µM. Besides, it took a dose of 20 mg/kg to reach the 50% effect level in the assay on Rattus norvegicus [5] (ED50). Also, in the assay on Rattus norvegicus [3], the inhibition in vivo at 25 mg/kg is 45%. This molecule also gave an inhibition in vivo at 50 mg/kg with Rattus norvegicus [4] of 100%.
Turning to `CCOC(=O)c1ccc2oc(=O)c(=O)[nH]c2c1`, the IC50 in the assay filed under Rattus norvegicus [1] was determined as 10 µM. In the assay with Rattus norvegicus [3], this molecule showed an inhibition in vivo at 25 mg/kg of 0%.
For the molecule `O=c1[nH]c2cc([N+](=O)[O-])ccc2oc1=O`, the IC50 in the assay filed under Rattus norvegicus [1] was found to be 0.8 µM. Also, the inhibition in vivo at 50 mg/kg in the assay with Rattus norvegicus [7] was 24%; with Rattus norvegicus [4], 91%.
Take `O=c1[nH]c2cc(Cl)ccc2oc1=O`: 25 mg/kg produced 14% inhibition in vivo with Rattus norvegicus [3].
In the case of `COc1cccc2[nH]c(=O)c(=O)oc12`, the IC50 in the assay filed under Rattus norvegicus [1] was 7 µM. This molecule also gave a 50% effective dose (ED50) in the assay with Rattus norvegicus [5] of 14 mg/kg. This molecule displayed an inhibition in vivo at 25 mg/kg with Rattus norvegicus [3] of 88%. In the assay with Rattus norvegicus [4], this molecule showed an inhibition in vivo at 50 mg/kg of 89%.
For the molecule `O=C([O-])c1cc(=O)c2c(OCC(O)COc3cccc4oc(C(=O)[O-])cc(=O)c34)cccc2o1.[Na+].[Na+]` [CROMOLYN SODIUM], in the assay filed under Rattus norvegicus [1], the IC50 is 4.5 µM. Moreover, the 50% effect level in the assay with Rattus norvegicus [9] (ED50) was put at a dose of 6 mg/kg.
